Screens deposited in PubChem by several laboratories.
An excerpt weighted towards active compounds, which were near 2.4% of everything screened.
NTR1 agonist = NTR1 (human) agonism; NTR1-U2OS beta-arrestin-GFP spot imaging, agonist mode; activation, % at 20 µM; hit rate 0.17% among 330,000;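 active = activation at or above 40% of the spot to cytoplasm intensity ratio, with at least 20 cells analyzed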;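 note: 0% = DMSO without peptide and 100% = 100 nM NTR1 peptide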
TAG inh = reduces triacylglycerol accumulation in H9c2 cells | Nile Red lipid (TAG) fluorescence; cells loaded with 200 µM oleic acid | inhibition, % at 12.5 µM | hit rate 0.66% among 230,000;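 active = pattern-corrected inhibition of lipid staining of at least 50% with the nuclear-stain viability signal not falling by more than 50%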;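 note: 0% = DMSO wells and 100% = triacsin C control wells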
aDG glyco act = increases alpha dystroglycan glycosylation; Pro5-aDG cells, alpha-DG glycosylation AlphaScreen (IIH6); 0% Pro5, 100% B10-LARGE cell signal; activation, % at 10 µM; hit rate 0.22% among 360,000; AID 624168;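 active = activation of at least 8% versus controls, or a plate z-score of at least 8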;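 note: Pro5 are CHO cells carrying HIG-tagged alpha-DG that lacks glycosylation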
MC4R antag cAMP = antagonists of human melanocortin 4 receptor (MC4R); P32245; MC4R-expressing cells, MTII-stimulated cAMP, LANCE TR-FRET; inhibition, % at 6.5 µM; hit rate 0.48% among 360,000; AID 540295;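 active = inhibition above its plate's cutoff, the mean of tested wells on that plate plus 3 SD, cut at about 29% in these data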;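 note: 0% = Melanotan II alone and 100% = Melanotan II plus saturating MCL0020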
Target sequence (P32245 whole entry, looked up): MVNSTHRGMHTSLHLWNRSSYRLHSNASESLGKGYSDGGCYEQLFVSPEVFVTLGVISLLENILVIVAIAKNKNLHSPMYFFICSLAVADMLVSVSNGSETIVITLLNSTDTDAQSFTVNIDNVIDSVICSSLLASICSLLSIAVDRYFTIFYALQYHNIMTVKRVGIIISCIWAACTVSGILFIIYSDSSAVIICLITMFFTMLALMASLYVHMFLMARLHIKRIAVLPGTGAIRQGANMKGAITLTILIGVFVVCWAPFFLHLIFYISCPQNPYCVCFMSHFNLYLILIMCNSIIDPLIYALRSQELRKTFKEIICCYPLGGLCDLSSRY
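Assay system: U2OS cells stably expressing human melanocortin 4 receptor (MC4R) / Dosing: 6.5 µM / Timing: compound 30 min, challenge 1 h, detection 1 h / Measured by: Eu-cAMP/anti-cAMP TR-FRET, emission 671 nm / Replicates: singlicate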
MC4R ag barr = human MC4R agonism via beta-arrestin; P32245; U2OS MC4R beta-arrestin complementation, luminescence; percent of melanotan II response, DMSO zero; activation, % at 8.9 µM; hit rate 0.98% among 360,000;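 active = activation above a per-plate cutoff, the mean activation of sample wells on that plate plus 3 SD, cut at about 8% in these data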
TbMetRS inhib = Trypanosoma brucei MetRS inhibition; purified T. brucei MetRS, ATP depletion, Kinase-Glo luminescence; inhibition, % at 11.9 µM; hit rate 0.4% among 360,000;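 active = inhibition above a per-plate cutoff of the control wells' mean inhibition plus 3 SD, cut at about 5.5% in these data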;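 note: 0% = DMSO wells median and 100% = median of wells with control inhibitor compound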
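Material: parasite MetRS enzyme / Replication: singlicate, one well per compound / Signal: luminescence of leftover ATP / Schedule: 2 h aminoacylation at 25 °C after 15 min preincubation / Medium: HEPES-MgCl2-KCl buffer plus DTT, spermine, BSA, pyrophosphatase / Doses: 11.9 µM single point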
TbMetRS confirm = Trypanosoma brucei MetRS inhibition confirmed; T. brucei MetRS enzyme, luminescence (ATP depletion); inhibition, % at 11.9 µM; hit rate 93% among 1,400; shares compounds with TbMetRS inhib; in the data active = inhibition above about 7%
Jurkat cytotox = Jurkat T cell cytotoxicity for MetRS hits. shares compounds with TbMetRS inhib. Jurkat cells viability, ATP luminescence. inhibition, % at 8.3 µM. hit rate 12% among 1,400; in the data active = inhibition above about 15%;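 note: 0% = vehicle and 100% = reference inhibitor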
Tb MetRS inh FP = inhibits T. brucei methionyl tRNA synthetase in orthogonal FP test; shares compounds with TbMetRS inhib; purified T. brucei MetRS, fluorescence polarization; inhibition, % at 11.9 µM; hit rate 44% among 1,400; AID 651607; in the data active = inhibition above about 17%;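 note: 0% = vehicle wells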
An asterisk follows results filed as active; nt = not tested or not shown.

SMILES	NTR1 agonist	TAG inh	aDG glyco act	MC4R antag cAMP	MC4R ag barr	TbMetRS inhib	TbMetRS confirm	Jurkat cytotox	Tb MetRS inh FP
O=S(=O)(c1ccc2nc(COc3ccc(Cl)cc3Cl)[nH]c2c1)N1CCOCC1	1	nt	0	3	1	12*	21*	9	14
CCc1ccc(C(=O)NNc2cc(Cl)cc(Cl)c2)cc1	0	-25	0	-4	2	15*	39*	2	19*
O=C(NNc1cc(Cl)cc(Cl)c1)c1cccs1	1	-12	0	1	-1	25*	56*	-3	30*
O=C(OC(C(=O)c1c[nH]c2ccccc12)c1ccccc1)c1cnccn1 (configuration not stated)	1	nt	0	0	0	15*	27*	-4	17*
Cc1cc(Cn2nc(-c3ccccc3)cc2C(=O)NCc2cccc(Br)c2)on1	3	nt	0	0	2	54*	84*	-4	68*
COc1ccccc1NC(=O)c1nnn(CC(=O)Nc2cccc(SC)c2)c1N	-1	nt	0	-7	2	6.0*	7.6*	-2	15
O=C(CCCOc1ccc(Cl)cc1Cl)N/N=C/c1ccccc1O	16	nt	1	-3	3	37*	80*	82*	76*
CC/C(O)=C1\C(=O)CCCC1=NCc1nc2ccccc2[nH]1	-1	14	1	4	0	8.9*	16*	2	5
CCOc1cccc(C(=O)Nc2ccc(NC(=O)c3ccccc3)c(C)c2)c1	1	-7	0	13	0	-1	nt	nt	nt
Cc1cccc(OCc2nnc(SCC(=O)NCC3CCCO3)n2C)c1 (configuration not stated)	1	nt	0	11	1	0	nt	nt	nt
CC(=O)Cc1nsc(Nc2ccc(F)cc2)n1	1	2	0	13	4	-1	nt	nt	nt
Nc1ccc(C(=O)OCc2nc3c(ccc4ccccc43)[nH]2)cc1	3	10	1	11	-2	7.1*	10*	20*	11
COc1cccc(C(=O)Nc2ccc(NC(=O)c3ccco3)c(Cl)c2)c1	1	8	1	-5	-1	-1	nt	nt	nt
CC(C)C[C@@H](CNCC(=O)[C@H](Cc1c[nH]c2ccccc12)NC(=O)c1[nH]cnc1C(=O)N[C@@H](C)CN)NC(=O)c1nc[nH]c1C(=O)N[C@@H](C)C(=O)O	nt	6	0	2	-1	23*	37*	-1	10
N#Cc1ccc(C(=O)N2CCCCC2c2cc(C(=O)Nc3ccc4c(c3)OCO4)no2)cc1 (configuration not stated)	nt	-11	0	11	0	0	nt	nt	nt
O=S(=O)(c1ccc2nc(SCc3ccc(Cl)cc3)[nH]c2c1)N1CCOCC1	5	nt	0	9	-1	12*	18*	0	19*
COc1ccc(NC(=O)c2ccco2)cc1NC(=O)c1ccc(C)cc1	0	29	0	-2	-3	0	nt	nt	nt
Cc1noc(C)c1Cn1c(C)c(C(=O)NCc2ccc3c(c2)OCCO3)sc1=O	nt	-4	0	20	1	0	nt	nt	nt
COc1cccc2sc(N(CCN(C)C)C(=O)/C=C/c3cccs3)nc12	8	27	0	7	7	0	nt	nt	nt
COc1ccc(C(=O)N/C(=C\c2cccs2)c2nc3ccccc3[nH]2)cc1OC	-1	nt	0	2	0	8.2*	16*	0	2
O=C(Nc1ccc(NC(=O)c2cccs2)c(Cl)c1)c1ccco1	-1	21	0	-7	-1	0	nt	nt	nt
Cc1ccc(C(=O)N/C(=C\c2cccnc2)c2nc3ccccc3[nH]2)cc1	2	nt	0	10	1	15*	35*	-4	11
O=C1CCC(C(=O)OC(C(=O)c2c[nH]c3ccccc23)c2ccccc2)=NN1 (configuration not stated)	-2	nt	0	3	-2	9.9*	24*	4	9
Cn1c(COc2ccc(Cl)cc2Cl)nnc1SCC(=O)NCC1CCCO1 (configuration not stated)	1	nt	0	9	-2	6.0*	17*	-3	4
CCc1ccc2nc(N(CCN(C)C)C(=O)/C=C/c3cccs3)sc2c1	4	nt	0	7	0	0	nt	nt	nt
SMILES	NTR1 agonist	TAG inh	aDG glyco act	MC4R antag cAMP	MC4R ag barr	TbMetRS inhib	TbMetRS confirm	Jurkat cytotox	Tb MetRS inh FP
O=C(c1c[nH]c2ccccc12)C(O)C(c1ccccc1)N1CCOCC1 (configuration not stated)	-1	nt	0	1	-1	1	nt	nt	nt
CCOC(=O)[C@]12CCCC=C1N(CCC1=CCCCC1)C(=O)[C@H](CC(=O)NCc1cccc3ccccc13)C2	nt	nt	0	nt	nt	0	nt	nt	nt
Cc1ccccc1OCc1nc2ccc(S(=O)(=O)N3CCOCC3)cc2[nH]1	-1	nt	0	6	-2	1	nt	nt	nt
Cc1cc(OC(C)C(=O)NCc2ccccn2)c2c(C)cc(=O)oc2c1 (configuration not stated)	1	nt	1	13	1	-1	nt	nt	nt
O=C(c1c[nH]c2ccccc12)C(Cl)c1ccccc1 (configuration not stated)	7	nt	0	16	-1	25*	45*	45*	23*
O=C(CN1CCSC1=NCc1ccccc1)c1ccc(Cl)c(Cl)c1	0	3	0	8	6	61*	83*	3	67*
Cc1cc(C)nc(NS(=O)(=O)c2ccc(NC(=O)Nc3ccccc3F)cc2)n1	0	16	0	0	-1	7.3*	16*	-8	2
COC(=O)CN1C(=S)N(c2ccc(Cl)cc2)C(=O)C1CC(=O)Nc1ccc(Cl)cc1 (configuration not stated)	4	nt	0	10	-2	24*	39*	3	38*
Cc1ccc2nc(N(CCCN(C)C)C(=O)CCc3ccccc3)sc2c1	nt	nt	3	-3	0	0	nt	nt	nt
COC(=O)c1sc(-c2ccc(Cl)cc2)cc1NC(=O)CSCC(=O)O	0	13	0	14	2	20*	33*	-7	24*
CC(=O)Cc1nsc(Nc2ccc(Cl)cc2)n1	-1	-1	0	6	0	10.0*	4	2	5
